Measured values gathered from unrelated publications.
Target: Glycogen synthase kinase-3 beta (GSK3B, Homo sapiens, UniProt P49841)
Method: competition with immobilised ligand

| Compound | test | conditions | remaining binding |
| --- | --- | --- | --- |
| C=CC(=O)N1CCC(C(=O)NCC(=O)N2CCN(c3nc(-c4cnc(N)nc4C(F)F)nc(N4CCOCC4)n3)CC2)CC1 | binding | 1 µM | 74% |
| Cc1cc(NC(=O)c2cccc(S(F)(F)(F)(F)F)c2)cc(-n2ccn3nc(-c4cccnc4)cc23)c1 | cell-free assay | 1 µM | 85.4% |
| C[C@@H]1CN(c2ccc3ncc(-c4ccc5[nH]nc(C6CC6)c5c4)n3n2)C[C@H](C)O1 | binding | 0.5 µM | 74% |
| O=C(c1ccc(Nc2ncc(Cl)c(-c3ccc(Cl)s3)n2)cc1)N1CCC(N2CCCC2)CC1 | binding | 1 µM | 60% |
| CC(C)(C)c1ccc(-c2nc(CBr)nn2-c2cccc(O)c2)cc1 | cell-free assay | 10 µM | 81% |
| COC(=O)Nc1nc2ccc(C(=O)c3ccccc3)cc2[nH]1 | cell-free assay | 10 µM | 35% |
| COc1cnc(Nc2cccc(S(N)(=O)=O)c2)nc1N1CCN(c2ccccc2)CC1 | binding | 1 µM | 97% |
| F[C@@H]1CCN(c2nccc(-c3cnn4ncccc34)n2)C1 | binding | 1 µM | 75% |
| c1cncc(-c2cccc(Nc3nccc(NC4CCCCC4)n3)c2)c1 | binding | 10 µM | 89% |
| O=C(NCC1CCOCC1)c1n[nH]cc1NC(=O)c1c(F)cccc1F | binding | 1 µM | 0.2% |
| O=C(NCCCN1CCOCC1)c1ccc(Nc2nccc(-c3cc4ccccc4s3)n2)cc1 | binding | 1 µM | 73% |
| Cc1nc(Cc2cccc(C(F)(F)F)c2)sc1-c1ccc(C(N)=O)nc1 | cell-free assay | 1 µM | 100% |
| N#Cc1ccccc1CSc1nnc2c(n1)[nH]c1ccccc12 | binding | 10 µM | 100% |
| C[C@H](c1ccnc(Nc2nc3ccc(-c4cc(N(C)C)ncn4)cc3[nH]2)c1)N1CCN(C(=O)CC(F)(F)F)CC1 | cell-free assay | 0.1 µM | 100% |
| C[C@H]1CCN(c2nccc(-c3cnn4ncccc34)n2)C1 | binding | 1 µM | 98% |
| N#Cc1ccc(Nc2ccc3[nH]c(=O)[nH]c3c2)c(Cl)c1 | cell-free assay | 1 µM | 96% |
| CNC(=O)[C@@H]1CC[C@@H](n2c(-c3ccc4cnccc4c3)nc3ccc(C(=O)NCc4cccc(C(N)=O)c4)cc32)C1 | binding | 1 µM | 95% |
| O=C(c1ccc(Nc2ncc(Cl)c(-c3cc4ccccc4s3)n2)cc1)N1CCC(N2CCCC2)CC1 | binding | 1 µM | 37% |
| Cn1nc(C(=O)NCc2ccc(C(=O)O)cc2)cc1-c1ccc2[nH]ccc2c1 | cell-free assay | 0.1 µM | 78% |
